Test results from ChEMBL document CHEMBL4385631, “Small molecule inhibition of microRNA-21 expression reduces cell viability and microtumor formation” (Bioorg Med Chem, 2019).
Active and inactive are the calls of the source. The calls are words filed in the database; no cut-off is given here.

Columns and labels:
microRNA 21 [1] = assay: Inhibition of miR-21 RNA (unknown origin) in HeLa cells harboring luciferase gene assessed as increase in luminescence at 10 uM after 48 hrs by Bright-glo luciferase assay relative to DMSO; format: cell-based
Outline: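 HeLa-miR21-Luc stable reporter cells treated at 10 µM for 48 h. Luminescence normalized to cell viability and expressed as fold change over DMSO control. Mean ± SD of at least three independent experiments.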

HeLa [2] = assay: Effect on non-miRNA pathway in human HeLa cells harboring psi-check empty vector assessed as increase in luminescence at 10 uM after 48 hrs by dual luciferase assay relative to control; format: functional
Outline: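 HeLa cells transfected with psiCHECK-empty reporter (sequence not targeted by any known miRNA), then treated at 10 µM for 48 h. Dual luciferase assay; firefly signal normalized to Renilla, then to DMSO. Three independent experiments, mean ± SD; unpaired t-test.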

[3] = target: Luciferin 4-monooxygenase (Photinus pyralis) (UniProt P08659); assay: Inhibition of recombinant firefly luciferase activity assessed as reduction in luminescence at 10 uM by Bright-glo luciferase assay
[4] = target: Luciferin 4-monooxygenase (Photinus pyralis) (UniProt P08659); assay: Inhibition of recombinant firefly luciferase activity assessed as reduction in luminescence at 10 uM by Bright-glo luciferase assay relative to control
microRNA 21 [5] = assay: Inhibition of miR-21 RNA (unknown origin) in HeLa cells harboring luciferase gene after 48 hrs by Bright-glo luciferase assay; format: cell-based
Outline: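 HeLa-miR21-Luc stable reporter cells treated across a concentration range, then Bright-Glo assay. Luciferase signal normalized first to cell viability, then to DMSO. Three independent experiments; EC50 from nonlinear regression fit.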

microRNA 21 [6] = assay: Binding affinity to pre-miR-21 RNA (unknown origin) assessed as melting temperature by UV spectroscopic analysis (reference value: 56 degC); format: nucleic-acid assay
HeLa [7] = assay: Induction of apoptosis in human HeLa cells assessed as increase in caspase 3/7 activity at 50 uM after 24 hrs by caspase3/7 activity assay relative to control; format: functional
Outline: (§1)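 HeLa cells treated for 24 h, then caspase-3/7 activity assay.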

microRNA 21 [8] = assay: Inhibition of miR-21 RNA in human HeLa cells assessed as reduction in matured miR-21 RNA at 10 uM after 48 hrs by RT-qPCR analysis relative to control
microRNA 21 [9] = assay: Inhibition of miR-21 RNA in human A549 cells assessed as reduction in matured miR-21 RNA at 10 uM after 48 hrs by RT-qPCR analysis relative to control
microRNA 21 [10] = assay: Inhibition of miR-21 RNA promoter (unknown origin) in HeLa cells expressing pGL4-miR21p assessed as decrease in miR-21 RNA promoter activity at 10 uM preincubated for 48 hrs followed by pGL4-miR21p transfection after 24 hrs by Bright-glo luciferase assay relative to DMSO; format: cell-based
microRNA 122 [11] = assay: Inhibition of miR-122 RNA (unknown origin) in HuH7 cells harboring luciferase gene assessed as reduction in luminescence at 10 uM after 48 hrs by dual luciferase assay relative to control; format: cell-based
Outline: (§2)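 Huh7-miR122 stable reporter cells treated at 10 µM for 48 h; known miR-122 inhibitor as positive control. Dual luciferase assay; Renilla signal normalized to firefly, then to DMSO. Three independent experiments, mean ± SD; unpaired t-test.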

microRNA 21 [12] = assay: Inhibition of pri-miR-21 RNA in human HeLa cells assessed as decrease in pri-miR-21 RNA level at 10 uM after 48 hrs by RT-qPCR method relative to control; format: cell-based
Outline: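 HeLa cells treated at 10 µM for 48 h; primary miR-21 levels measured by RT-qPCR.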

HeLa [13] = assay: Antiproliferative activity against human HeLa cells cell viability after 72 hrs by XTT assay; format: functional, cell-based
Outline: (§3)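 Cells treated with a serial dilution of compound for 72 h; viability read by XTT assay.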

HeLa [14] = assay: Induction of apoptosis in human HeLa cells assessed as increase in caspase 3/7 activity at 10 uM after 24 hrs by caspase3/7 activity assay; format: functional; outline: as §1
HeLa [15] = assay: Anticlonogenic activity against human HeLa cells assessed as reduction in colony formation after 2 weeks by crystal violet staining based microscopic method; format: functional, cell-based; conditions: 336 h
Outline: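 HeLa cells suspended in low-melt agarose and exposed to a dilution series of compound for two weeks at 37 °C, then imaged.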

microRNA 21 [16] = assay: Inhibition of miR-21 RNA in human SKOV3 cells assessed as reduction in matured miR-21 RNA at 10 uM after 48 hrs by RT-qPCR analysis relative to control
HEK293 = assay: Antiproliferative activity against human HEK293 cells cell viability after 72 hrs by XTT assay; format: cell-based; conditions: hek293, 72 h; outline: as §3
microRNA 122 [17] = assay: Inhibition of miR-122 RNA (unknown origin) in HuH7 cells harboring luciferase gene assessed as increase in luminescence at 10 uM after 48 hrs by dual luciferase assay relative to control; format: cell-based; outline: as §2

Luciferin 4-monooxygenase (Photinus pyralis), sequence (P08659 whole entry): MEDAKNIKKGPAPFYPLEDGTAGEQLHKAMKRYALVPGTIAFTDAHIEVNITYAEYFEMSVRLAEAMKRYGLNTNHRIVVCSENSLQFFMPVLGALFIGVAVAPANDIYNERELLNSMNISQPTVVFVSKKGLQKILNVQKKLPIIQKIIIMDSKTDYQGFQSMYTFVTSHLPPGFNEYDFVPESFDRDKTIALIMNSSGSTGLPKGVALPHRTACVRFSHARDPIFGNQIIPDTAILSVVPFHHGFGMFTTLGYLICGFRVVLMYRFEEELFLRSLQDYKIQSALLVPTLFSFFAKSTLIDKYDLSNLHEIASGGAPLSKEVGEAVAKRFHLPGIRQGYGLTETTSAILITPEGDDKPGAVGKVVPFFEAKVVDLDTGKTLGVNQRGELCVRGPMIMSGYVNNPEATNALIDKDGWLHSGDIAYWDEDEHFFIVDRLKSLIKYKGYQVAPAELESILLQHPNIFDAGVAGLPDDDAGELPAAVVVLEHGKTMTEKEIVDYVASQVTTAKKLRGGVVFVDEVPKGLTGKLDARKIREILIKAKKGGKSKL

| SMILES | fold change (FC) (microRNA 21 [1]) | other results |
| --- | --- | --- |
| COc1ccc(OCC(=O)Nc2ccc(-c3nc4ncccc4o3)cc2)cc1 | 2.25 | – |
| O=C(COc1ccccc1)Nc1ccc(-c2nc3ccccc3o2)cc1 | 1.47 | – |
| O=C(O)c1cccc(-c2noc(-c3ccccc3F)n2)c1 [ATALUREN] | – | fold change (FC) (HeLa [2]): 1.5 - 1.8; inhibition [3]: 94% |
| O=C(COc1ccccc1)Nc1cccc(-c2nc3cc(Cl)ccc3o2)c1 | 2.14 | – |
| COc1ccc(OCC(=O)Nc2cccc(-c3nc4cc(Cl)ccc4o3)c2)cc1 | 3.19 | – |
| COc1ccc(SCC(=O)Nc2ccc(-c3nc4cc(Cl)ccc4o3)cc2)cc1 | 2.64 | – |
| O=C(COc1ccc([N+](=O)[O-])cc1)Nc1ccc(-c2nc3cc(Cl)ccc3o2)cc1 | 3.58 | – |
| O=C(COc1ccccc1I)Nc1ccc(-c2nc3ccccc3o2)cc1 | 1.53 | – |
| O=C(COc1ccccc1)Nc1ccc2cc(-c3nc4cc(Cl)ccc4o3)ccc2c1 | 1.3 | – |
| COc1ccc(OCC(=O)Nc2ccc(-c3nc4cc(Cl)ccc4[nH]3)cc2)cc1 | 1.6 | – |
| O=C(Nc1ccc(-c2nc3cc(Cl)ccc3o2)cc1)Oc1ccccc1 | 3.86 | – |
| COc1ccc(OCC(=O)Nc2ccc(-c3nc4ccccc4o3)cc2)cc1 | 0.27 | – |
| COc1ccc(OCC(=O)Nc2cccc(-c3nc4ccccc4o3)c2)cc1 | 4.73 | – |
| COc1ccc(OCC(=O)Nc2ccc(-c3nc4cc(F)ccc4o3)cc2)cc1 | 2.14 | – |
| O=C(COc1ccc(F)cc1)Nc1ccc(-c2nc3cc(Cl)ccc3o2)cc1 | 2.86 | – |
| O=C(COc1ccc(-c2ccccc2)cc1)Nc1ccc(-c2nc3cc(Cl)ccc3o2)cc1 | 2.64 | – |
| COc1ccc(OCC(=O)Nc2ccc(-c3nc4cc(Br)ccc4o3)cc2)cc1 | 6.19 | fold change (FC) (HeLa [2]): 1.5 - 1.8; inhibition [4]: 38%; EC50 (microRNA 21 [5]): 6.4 µM; inhibition (microRNA 21 [5]): Dose-dependent effect |
| O=C(COc1ccccc1)Nc1ccc(-c2nc3ccccc3s2)cc1 | 1.68 | – |
| COc1ccc(OCC(=O)Nc2ccc(-c3nc4cc(-c5ccccc5)ccc4o3)cc2)cc1 | 7.87 | fold change (FC) (HeLa [2]): 1.5 - 1.8; inhibition [4]: 27%; EC50 (microRNA 21 [5]): 3.5 µM; inhibition (microRNA 21 [5]): Dose-dependent effect |

| SMILES | fold change (FC) (microRNA 21 [1]) | other results |
| --- | --- | --- |
| COc1ccc(OCC(=O)Nc2ccc(-c3nc4cc(Cl)ccc4o3)cc2)cc1 | 4.87 | Tm (microRNA 21 [6]): 56.2 °C; fold change (FC) (HeLa [7]): 2; inhibition (microRNA 21 [8]): 57%; Activity (HeLa [2]): inactive; inhibition (microRNA 21 [9]): 33%; inhibition (microRNA 21 [10]): 78%; fold change (FC) (microRNA 122 [11]): 0.2; inhibition (microRNA 21 [12]): 79%; inhibition [4]: inactive; EC50 (microRNA 21 [5]): 6.7 µM; inhibition (microRNA 21 [5]): Dose-dependent effect; IC50 (HeLa [13]): > 50 µM; Activity (HeLa [14]): 50%; EC50 (HeLa [15]): 7.3 µM; inhibition (microRNA 21 [16]): 31%; Activity (HEK293): Non-Toxic |
| COc1ccc(OCC(=O)N(C)c2ccc(-c3nc4cc(Cl)ccc4o3)cc2)cc1 | 0.88 | – |
| O=C(COc1ccccc1)Nc1ccc(-c2nc3cc(Cl)ccc3o2)cc1 | 2.87 | – |
| COc1ccc(OCC(=O)Nc2ccc(-c3nc4ccc(Cl)cc4o3)cc2)cc1 | 3.32 | – |
| N#Cc1ccc(OCC(=O)Nc2ccc(-c3nc4cc(Cl)ccc4o3)cc2)cc1 | 2.08 | – |
| COc1ccc(NCC(=O)Nc2ccc(-c3nc4cc(Cl)ccc4o3)cc2)cc1 | 0.14 | – |
| Cc1cc(OCC(=O)Nc2ccc(-c3nc4cc(Cl)ccc4o3)cc2)ccc1C(C)C | 2.23 | – |
| COc1ccc(OC(=O)Nc2ccc(-c3nc4cc(Cl)ccc4o3)cc2)cc1 | 3.48 | – |
| C#CCN(C(=O)COc1ccc(OC)cc1)c1ccc(-c2nc3cc(Cl)ccc3o2)cc1 | 1.61 | – |
| O=C(COc1ccccc1)Nc1ccc(-c2nc3ccc(Cl)cc3o2)cc1 | 2.65 | – |
| O=C(COc1ccccc1I)Nc1ccc(-c2nc3ccccc3s2)cc1 | 1.55 | – |
| O=C(COc1ccccc1)Nc1ccc(-c2nc3cc(F)ccc3o2)cc1 | 1.58 | – |
| O=C(COc1ccccc1)Nc1cccc(-c2nc3ccccc3o2)c1 | 1.75 | – |
| COc1cccc(OCC(=O)Nc2ccc(-c3nc4cc(Cl)ccc4o3)cc2)c1 | 5.37 | fold change (FC) (HeLa [2]): 1.5 - 1.8; inhibition [4]: 44%; EC50 (microRNA 21 [5]): 4.7 µM; inhibition (microRNA 21 [5]): Dose-dependent effect |
| O=S(=O)(c1ccc2c(c1)CCCN2)N1CCC[C@H]2CCCC[C@@H]21 | – | fold change (FC) (microRNA 122 [17]): > 3.5 |
| COc1ccc(OCC(=O)Nc2ccc(-c3nc4ccccc4s3)cc2)cc1 | 1.56 | – |
| COc1ccc(OCC(=O)Nc2nc3ccc(-c4nc5cc(Cl)ccc5o4)cc3s2)cc1 | 0.03 | – |
| O=C(COc1ccccc1)Nc1ccc(-c2nc3cc(Cl)ccc3[nH]2)cc1 | 0.41 | – |
